Measurements taken from ChEMBL document CHEMBL4049428, “Exploring Derivatives of Quinazoline Alkaloid l-Vasicine as Cap Groups in the Design and Biological Mechanistic Evaluation of Novel Antitumor Histone Deacetylase Inhibitors” (J Med Chem, 2017).
pIC50: −log10 of the molar value. The source made the active and inactive calls. The calls are words filed in the database; no cut-off is given here.

Experiments:
Histone deacetylase 3 = Histone deacetylase 3 (Homo sapiens, UniProt O15379); assay: Inhibition of HDAC 3 in human HeLa nuclear extract using HDAC substrate-3 measured after 60 mins by fluorometric analysis
Chain of Histone deacetylase 3 (O15379 whole entry): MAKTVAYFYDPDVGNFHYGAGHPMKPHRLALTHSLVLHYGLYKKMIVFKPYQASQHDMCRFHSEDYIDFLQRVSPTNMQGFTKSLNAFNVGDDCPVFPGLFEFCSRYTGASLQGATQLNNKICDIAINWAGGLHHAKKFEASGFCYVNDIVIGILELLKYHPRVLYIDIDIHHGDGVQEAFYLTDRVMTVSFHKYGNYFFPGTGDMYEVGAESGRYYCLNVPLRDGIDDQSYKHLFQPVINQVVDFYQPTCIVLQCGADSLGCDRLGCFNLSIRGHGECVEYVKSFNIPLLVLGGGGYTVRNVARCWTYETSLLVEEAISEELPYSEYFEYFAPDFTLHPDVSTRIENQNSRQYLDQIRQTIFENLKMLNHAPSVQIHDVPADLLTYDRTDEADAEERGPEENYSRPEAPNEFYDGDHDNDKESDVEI

Histone deacetylase 8 = Histone deacetylase 8 (Homo sapiens, UniProt Q9BY41); assay: Inhibition of HDAC 8 in human HeLa nuclear extract using fluorogenic HDAC class 2A substrate measured after 60 mins by fluorometric analysis
Chain of Histone deacetylase 8 (Q9BY41 whole entry): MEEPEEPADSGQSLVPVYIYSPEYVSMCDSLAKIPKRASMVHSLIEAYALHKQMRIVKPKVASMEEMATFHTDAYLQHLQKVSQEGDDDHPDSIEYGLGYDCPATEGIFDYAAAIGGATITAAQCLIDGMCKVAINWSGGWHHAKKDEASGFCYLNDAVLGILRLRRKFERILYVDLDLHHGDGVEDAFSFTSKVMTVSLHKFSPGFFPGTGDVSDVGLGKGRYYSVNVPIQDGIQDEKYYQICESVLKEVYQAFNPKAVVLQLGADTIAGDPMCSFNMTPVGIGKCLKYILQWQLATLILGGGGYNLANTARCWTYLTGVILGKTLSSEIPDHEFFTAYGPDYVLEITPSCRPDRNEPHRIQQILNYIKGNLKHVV

Histone deacetylase 4 = Histone deacetylase 4 (Homo sapiens, UniProt P56524); assay: Inhibition of HDAC 4 in human HeLa nuclear extract using fluorogenic HDAC class 2A substrate measured after 60 mins by fluorometric analysis
Chain of Histone deacetylase 4 (P56524 whole entry): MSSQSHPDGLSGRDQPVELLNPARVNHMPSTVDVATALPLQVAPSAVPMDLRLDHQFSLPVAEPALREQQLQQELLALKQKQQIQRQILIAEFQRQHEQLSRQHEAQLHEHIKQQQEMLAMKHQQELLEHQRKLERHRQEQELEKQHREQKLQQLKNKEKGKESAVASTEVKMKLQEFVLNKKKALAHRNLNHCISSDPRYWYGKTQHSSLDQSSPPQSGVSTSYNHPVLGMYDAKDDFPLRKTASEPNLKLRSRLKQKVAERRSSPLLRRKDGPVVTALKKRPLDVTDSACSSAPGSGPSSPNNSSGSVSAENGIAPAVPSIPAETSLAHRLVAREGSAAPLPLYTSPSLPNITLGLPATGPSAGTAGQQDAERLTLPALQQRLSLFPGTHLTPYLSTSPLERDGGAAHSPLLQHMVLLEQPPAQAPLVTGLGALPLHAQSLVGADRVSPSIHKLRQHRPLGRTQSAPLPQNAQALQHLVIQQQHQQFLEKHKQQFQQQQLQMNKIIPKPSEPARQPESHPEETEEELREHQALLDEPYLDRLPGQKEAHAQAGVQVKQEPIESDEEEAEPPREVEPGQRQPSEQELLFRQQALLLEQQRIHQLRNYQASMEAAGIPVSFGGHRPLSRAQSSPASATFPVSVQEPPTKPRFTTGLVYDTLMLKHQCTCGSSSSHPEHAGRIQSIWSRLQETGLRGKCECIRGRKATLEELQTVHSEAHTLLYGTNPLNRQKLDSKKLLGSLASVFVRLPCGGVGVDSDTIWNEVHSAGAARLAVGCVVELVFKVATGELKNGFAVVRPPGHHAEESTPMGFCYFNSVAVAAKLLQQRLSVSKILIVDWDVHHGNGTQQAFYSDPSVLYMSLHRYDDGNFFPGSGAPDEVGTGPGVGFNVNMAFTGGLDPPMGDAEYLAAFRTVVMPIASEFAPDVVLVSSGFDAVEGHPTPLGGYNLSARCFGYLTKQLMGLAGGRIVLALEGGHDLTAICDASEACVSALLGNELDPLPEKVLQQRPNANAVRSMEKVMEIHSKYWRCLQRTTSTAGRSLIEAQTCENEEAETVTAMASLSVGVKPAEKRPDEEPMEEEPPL

Histone deacetylase 5 = Histone deacetylase 5 (Homo sapiens, UniProt Q9UQL6); assay: Inhibition of HDAC 5 in human HeLa nuclear extract using fluorogenic HDAC class 2A substrate measured after 60 mins by fluorometric analysis
Chain of Histone deacetylase 5 (Q9UQL6 whole entry): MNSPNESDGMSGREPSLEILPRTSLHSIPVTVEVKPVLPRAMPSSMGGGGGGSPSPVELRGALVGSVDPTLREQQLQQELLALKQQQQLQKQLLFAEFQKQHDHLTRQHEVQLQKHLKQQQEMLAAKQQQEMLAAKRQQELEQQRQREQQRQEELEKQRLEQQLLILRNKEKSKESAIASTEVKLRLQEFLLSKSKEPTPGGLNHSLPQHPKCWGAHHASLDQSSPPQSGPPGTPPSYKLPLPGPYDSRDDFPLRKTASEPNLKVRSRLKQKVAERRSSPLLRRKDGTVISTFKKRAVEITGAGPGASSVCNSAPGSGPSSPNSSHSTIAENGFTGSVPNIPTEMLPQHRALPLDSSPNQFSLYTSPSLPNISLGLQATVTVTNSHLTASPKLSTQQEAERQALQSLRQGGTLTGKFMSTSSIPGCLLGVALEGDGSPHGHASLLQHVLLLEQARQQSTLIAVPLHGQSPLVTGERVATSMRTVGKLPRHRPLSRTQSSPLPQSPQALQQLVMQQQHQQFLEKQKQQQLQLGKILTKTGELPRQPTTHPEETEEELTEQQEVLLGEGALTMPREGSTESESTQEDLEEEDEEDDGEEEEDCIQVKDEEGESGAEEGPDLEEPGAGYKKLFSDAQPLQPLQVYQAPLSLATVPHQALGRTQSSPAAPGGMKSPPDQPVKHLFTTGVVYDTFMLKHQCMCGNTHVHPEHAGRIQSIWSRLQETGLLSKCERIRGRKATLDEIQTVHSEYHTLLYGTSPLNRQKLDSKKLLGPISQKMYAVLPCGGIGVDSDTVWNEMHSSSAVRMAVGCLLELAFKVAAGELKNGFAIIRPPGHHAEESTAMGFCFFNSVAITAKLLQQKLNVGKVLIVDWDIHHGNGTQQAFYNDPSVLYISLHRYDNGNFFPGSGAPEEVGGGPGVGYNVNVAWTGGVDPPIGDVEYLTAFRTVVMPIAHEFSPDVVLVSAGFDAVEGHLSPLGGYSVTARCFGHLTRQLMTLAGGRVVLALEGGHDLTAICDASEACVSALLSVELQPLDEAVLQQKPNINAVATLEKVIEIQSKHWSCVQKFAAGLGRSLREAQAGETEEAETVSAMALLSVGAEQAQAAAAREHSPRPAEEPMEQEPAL

[1] = target: Polyamine deacetylase HDAC10 (Homo sapiens, UniProt Q969S8); assay: Inhibition of HDAC 10 in human HeLa nuclear extract measured after 60 mins by fluorometric analysis
Chain of Polyamine deacetylase HDAC10 (Q969S8 whole entry): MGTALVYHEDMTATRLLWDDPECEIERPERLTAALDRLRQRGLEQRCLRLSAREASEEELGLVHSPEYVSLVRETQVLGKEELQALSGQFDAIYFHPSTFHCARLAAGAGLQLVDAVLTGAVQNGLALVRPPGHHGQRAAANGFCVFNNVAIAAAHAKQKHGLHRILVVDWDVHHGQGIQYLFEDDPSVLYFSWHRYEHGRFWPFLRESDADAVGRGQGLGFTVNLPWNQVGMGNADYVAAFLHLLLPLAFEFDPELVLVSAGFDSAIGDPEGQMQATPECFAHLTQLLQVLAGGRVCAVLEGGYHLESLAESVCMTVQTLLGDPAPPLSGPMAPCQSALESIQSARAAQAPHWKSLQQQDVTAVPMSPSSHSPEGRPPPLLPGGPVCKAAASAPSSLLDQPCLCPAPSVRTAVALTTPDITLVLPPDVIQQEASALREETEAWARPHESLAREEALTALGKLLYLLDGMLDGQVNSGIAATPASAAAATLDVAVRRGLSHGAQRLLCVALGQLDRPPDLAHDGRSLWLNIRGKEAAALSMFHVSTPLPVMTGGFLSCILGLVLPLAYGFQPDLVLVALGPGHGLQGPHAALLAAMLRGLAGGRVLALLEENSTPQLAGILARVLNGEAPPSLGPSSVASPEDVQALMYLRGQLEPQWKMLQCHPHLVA

THP-1 [2] = assay: Cytotoxicity against human THP1 cells assessed as growth inhibition at 10 uM after 48 hrs by MTT assay; format: functional; details: THP-1, 48 h, read-out: GI
In short: (§1)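 MTT assay, 48 h exposure; adherent lines seeded 12 h and suspension lines 4 h before compound. Media: RPMI-1640/10% FCS (THP-1, HL-60, Colo-205, Caco-2, A549), DMEM/10% FCS (A549, MIAPaCa-2, MCF-7). MTT 4 h, formazan dissolved in DMSO, absorbance 570 nm. Mean ± S.D of three experiments in triplicate; SAHA 5 µM reference.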

HL-60 [3] = assay: Cytotoxicity against human HL60 cells assessed as growth inhibition at 10 uM after 48 hrs by MTT assay; format: functional; details: HL-60, 48 h, read-out: GI; in short: as §1
MOLT-4 [4] = assay: Cytotoxicity against human MOLT4 cells assessed as growth inhibition at 10 uM after 48 hrs by MTT assay; format: functional; details: MOLT-4, 48 h, read-out: GI
COLO 205 [5] = assay: Cytotoxicity against human COLO205 cells assessed as growth inhibition at 10 uM after 48 hrs by MTT assay; format: functional; details: COLO 205, 48 h, read-out: GI; in short: as §1
MIA PaCa-2 = assay: Cytotoxicity against human MIAPaCa2 cells assessed as growth inhibition at 10 uM after 48 hrs by MTT assay; format: functional; details: MIA PaCa-2, 48 h, read-out: GI; in short: as §1
MCF7 = assay: Cytotoxicity against human MCF7 cells assessed as growth inhibition at 10 uM after 48 hrs by MTT assay; format: functional; details: MCF7, 48 h, read-out: GI; in short: as §1
MOLT-4 [6] = assay: Cytotoxicity against human MOLT4 cells assessed as growth inhibition after 48 hrs by MTT assay; format: functional, cell-based; details: MOLT-4, 48 h
COLO 205 [7] = assay: Cytotoxicity against human COLO205 cells assessed as growth inhibition after 48 hrs by MTT assay; format: functional, cell-based; details: COLO 205, 48 h
Caco-2 = assay: Cytotoxicity against human Caco2 cells assessed as growth inhibition after 48 hrs by MTT assay; format: functional, cell-based; details: Caco-2, 48 h
Homo sapiens = organism: Homo sapiens; assay: Inhibition of HDAC in human MOLT4 cells assessed as increase in acetylated H3K18 levels after 48 hrs by Western blot analysis; format: cell-based
In short: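 Cells seeded 2-4 h, treated 48 h with graded compound concentrations (SAHA control); histones acid-extracted (HEPES pH 9 buffer, 0.2 N HCl, 1 h on ice), Bradford-normalised, resolved on 18% SDS gels, blotted to PVDF, probed for acetyl-H3K18 and acetyl-H4K5 with H3 and β-actin loading controls; ECL detection.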

[8] = Cytotoxicity against human FR2 cells assessed as growth inhibition after 48 hrs by MTT assay; format: ADME, cell-based; details: FR2, 48 h
HL-60 [9] = assay: Induction of mitochondrial membrane potential loss in human HL60 cells at 0.125 uM measured after 48 hrs by Rh123 dye-based flow cytometric analysis (reference value: 5.6%); format: functional
In short: (§2)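 Cells seeded in 6-well plates 2-4 h, then 48 h with compound; Rh-123 1 µM added for the final half hour; cells centrifuged, washed twice in PBS, resuspended in PBS, and Ψm loss quantified by flow cytometry as percentage of cells.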

HL-60 [10] = assay: Induction of mitochondrial membrane potential loss in human HL60 cells assessed as intact mitochondrial membrane potential at 5 uM measured after 48 hrs by Rh123 dye-based flow cytometric analysis (reference value: 91.3%); format: functional; in short: as §2
MOLT-4 [11] = assay: Induction of mitochondrial membrane potential loss in human MOLT4 cells at 1 uM measured after 48 hrs by Rh123 dye-based flow cytometric analysis (reference value: 9.6%); format: functional; in short: as §2
MOLT-4 [12] = assay: Induction of mitochondrial membrane potential loss in human MOLT4 cells assessed as intact mitochondrial membrane potential at 1 uM measured after 48 hrs by Rh123 dye-based flow cytometric analysis (reference value: 90.4%); format: functional; in short: as §2
MOLT-4 [13] = assay: Induction of mitochondrial membrane potential loss in human MOLT4 cells assessed as intact mitochondrial membrane potential at 0.125 uM measured after 48 hrs by Rh123 dye-based flow cytometric analysis (reference value: 90.4%); format: functional; in short: as §2
MOLT-4 [14] = assay: Induction of mitochondrial membrane potential loss in human MOLT4 cells at 5 uM measured after 48 hrs by Rh123 dye-based flow cytometric analysis (reference value: 9.6%); format: functional; in short: as §2
MOLT-4 [15] = assay: Induction of mitochondrial membrane potential loss in human MOLT4 cells at 10 uM measured after 48 hrs by Rh123 dye-based flow cytometric analysis (reference value: 90.4%); format: functional; in short: as §2
HL-60 [16] = assay: Induction of reactive oxygen species in human HL60 cells at 0.125 uM measured after 48 hrs by H2DCFDA dye-based flow cytometric analysis (reference value: 0.4%); format: functional
HL-60 [17] = assay: Induction of reactive oxygen species in human HL60 cells at 1 uM measured after 48 hrs by H2DCFDA dye-based flow cytometric analysis (reference value: 0.4%); format: functional
MOLT-4 [18] = assay: Induction of reactive oxygen species in human MOLT4 cells at 10 uM measured after 48 hrs by H2DCFDA dye-based flow cytometric analysis (reference value: 1.1%); format: functional
MOLT-4 [19] = assay: Induction of autophagy in human MOLT4 cells assessed as intracellular LC-3B distribution at 10 uM after 48 hrs by DAPI dye-based immunofluorescent microscopic analysis; format: functional, cell-based
In short: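 After 48 h treatment (SAHA 1.0 µM control), cells put on poly-lysine coverslips, fixed 15 min in 4% paraformaldehyde, permeabilised with 0.1% Triton X-100, blocked in 10% BSA; anti-LC-3B 1:100 for 1 h, Alexa Fluor 488 secondary 1:500 for 1 h, DAPI 1 µg/ml counterstain; imaged with 60X oil objective.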

THP-1 [20] = assay: Antimigratory activity in human THP1 cells at 0.125 uM after 48 hrs by wound healing assay; format: functional, cell-based
In short: (§3)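 THP-1 cells seeded at high density, attached overnight; monolayer scratched with a pipette tip, debris removed by PBS washes, then test compound added after wounding. Incubated 48 h under standard culture conditions (37°C, 5% CO2); wound images taken at various intervals from time zero.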

THP-1 [21] = assay: Antimigratory activity in human THP1 cells at 10 uM after 48 hrs by wound healing assay; format: functional, cell-based; in short: as §3

O=C(CCCCCCC(=O)Nc1ccccc1CN1CC[C@H](O)C1)NO
pIC50 (Histone deacetylase 3): 6.43 | pIC50 (Histone deacetylase 8): 6.68 | pIC50 (Histone deacetylase 4): 5.15 | pIC50 (Histone deacetylase 5): 5.27 | pIC50 [1]: < 5.00 | inhibition of growth at 10 µM (THP-1 [2]): 94% | inhibition of growth at 10 µM (HL-60 [3]): 95% | inhibition of growth at 10 µM (MOLT-4 [4]): 91% | inhibition of growth at 10 µM (COLO 205 [5]): 92% | inhibition of growth at 10 µM (MIA PaCa-2): 93% | inhibition of growth at 10 µM (MCF7): 93% | pIC50 (MOLT-4 [6]): 6.09 | pIC50 (COLO 205 [7]): 6.22 | pIC50 (Caco-2): 5.22 | inhibition (Homo sapiens): Dose-dependent effect | pIC50 [8]: 4.64 | Activity (HL-60 [9]): 7.5% | Activity (HL-60 [10]): 82.6% | Activity (MOLT-4 [11]): 4.9% | Activity (MOLT-4 [12]): 95.1% | Activity (MOLT-4 [13]): 97.6% | Activity (MOLT-4 [14]): 57.5% | Activity (MOLT-4 [15]): 32.5% | Activity (HL-60 [16]): 1% | Activity (HL-60 [17]): 0.6% | Activity (MOLT-4 [18]): 0.9% | Activity (MOLT-4 [19]): Active | Activity (THP-1 [20]): Active | Activity (THP-1 [21]): Active
